ChEMBL document CHEMBL3232910, “Synthesis and evaluation of several oleanolic acid glycoconjugates as protein tyrosine phosphatase 1B inhibitors” (Eur J Med Chem, 2014)
pIC50: −log10 of the molar value.

Columns and labels:
[1] = organism: Homo sapiens; assay: Selectivity ratio of IC50 for TCPTP (unknown origin) to IC50 for recombinant PTP1B (unknown origin)
How it was run: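 Ratio of TCPTP IC50 to PTP1B IC50. Both come from the same pNPP hydrolysis assay: 10 min preincubation at 37 C in 50 mM HEPES, 2.5 mM EDTA, pH 7.0, 30 min reaction, Na2CO3 quench, A405. IC50 from 4-parameter logistic fits.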

[2] = target: T1, Tyrosine-protein phosphatase non-receptor type 1 (Homo sapiens) (UniProt P18031); assay: Inhibition of recombinant PTP1B (unknown origin) using p-nitrophenyl phosphate as substrate assessed as inhibition of release of p-nitrophenol preincubated for 10 mins measured before substrate addition at 10 ug/ml after 30 mins by spectrophotometry
T1 sequence (whole entry): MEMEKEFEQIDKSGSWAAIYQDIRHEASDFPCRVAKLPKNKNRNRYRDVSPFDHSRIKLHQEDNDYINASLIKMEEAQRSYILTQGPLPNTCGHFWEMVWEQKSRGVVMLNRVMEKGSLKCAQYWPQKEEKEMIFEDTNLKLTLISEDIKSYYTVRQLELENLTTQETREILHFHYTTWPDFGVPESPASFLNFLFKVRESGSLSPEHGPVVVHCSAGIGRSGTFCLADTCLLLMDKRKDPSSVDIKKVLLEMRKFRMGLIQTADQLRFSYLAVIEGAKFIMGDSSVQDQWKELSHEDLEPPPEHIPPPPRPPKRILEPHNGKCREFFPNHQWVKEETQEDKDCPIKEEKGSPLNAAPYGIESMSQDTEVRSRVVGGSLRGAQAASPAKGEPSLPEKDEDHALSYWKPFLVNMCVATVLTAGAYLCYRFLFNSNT

[3] = target: T2, Tyrosine-protein phosphatase non-receptor type 1 (Homo sapiens, UniProt P18031); assay: Inhibition of recombinant PTP1B (unknown origin) using p-nitrophenyl phosphate as substrate assessed as inhibition of release of p-nitrophenol preincubated for 10 mins measured before substrate addition after 30 mins by spectrophotometry
T2 sequence (P18031 whole entry): T1 sequence (whole entry)
How it was run: (§1)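 Enzyme diluted in 25 mM HEPES, 50 mM NaCl, 2.5 mM EDTA, 0.1% BSA, pH 7.2. Inhibitor in DMSO was preincubated with enzyme in 50 mM HEPES, 2.5 mM EDTA, pH 7.0 at 37 C for 10 min. pNPP was then added, 30 min at 37 C, stopped with 2 M Na2CO3, A405 read.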

[4] = target: T3, Tyrosine-protein phosphatase non-receptor type 2 (Homo sapiens, UniProt P17706); assay: Inhibition of TCPTP (unknown origin) using p-nitrophenyl phosphate as substrate assessed as inhibition of release of p-nitrophenol preincubated for 10 mins measured before substrate addition after 30 mins by spectrophotometry; how it was run: as §1
T3 sequence (P17706 whole entry): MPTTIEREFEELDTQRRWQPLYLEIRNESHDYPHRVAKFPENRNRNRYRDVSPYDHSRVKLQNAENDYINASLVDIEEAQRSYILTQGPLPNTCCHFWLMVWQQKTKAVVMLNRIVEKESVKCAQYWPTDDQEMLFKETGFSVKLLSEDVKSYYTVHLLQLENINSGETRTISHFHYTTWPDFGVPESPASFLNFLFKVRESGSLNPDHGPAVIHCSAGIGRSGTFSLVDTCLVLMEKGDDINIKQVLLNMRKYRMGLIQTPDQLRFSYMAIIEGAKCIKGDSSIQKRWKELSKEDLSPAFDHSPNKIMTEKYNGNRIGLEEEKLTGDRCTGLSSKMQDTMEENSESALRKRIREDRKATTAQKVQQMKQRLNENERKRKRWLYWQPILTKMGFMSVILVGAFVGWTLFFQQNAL

SMILES	Ratio IC50 [1]	inhibition [2]	pIC50 [3]	pIC50 [4]
CC1(C)CC[C@]2(C(=O)O[C@@H]3O[C@H](CNC(=O)c4ccccc4C(=O)O)[C@@H](O)[C@H](O)[C@H]3O)CC[C@]3(C)C(=CC[C@@H]4[C@@]5(C)CC[C@H](O[C@@H]6O[C@H](CO)[C@@H](O[C@@H]7O[C@H](CO)[C@H](O)[C@H](O)[C@H]7O)[C@H](O)[C@H]6O)C(C)(C)[C@@H]5CC[C@]43C)[C@@H]2C1	4	> 54.7%	5.99	5.39
CC1(C)CC[C@]2(C(=O)O[C@@H]3O[C@H](CNC(=O)c4ccccc4C(=O)O)[C@@H](O)[C@H](O)[C@H]3O)CC[C@]3(C)C(=CC[C@@H]4[C@@]5(C)CC[C@H](O[C@@H]6O[C@H](CO)[C@H](O)[C@H](O)[C@H]6O)C(C)(C)[C@@H]5CC[C@]43C)[C@@H]2C1	2.2	> 54.7%	5.19	4.84
CC1(C)CC[C@]2(C(=O)O[C@@H]3O[C@H](CNC(=O)c4ccccc4C(=O)O)[C@@H](O)[C@H](O)[C@H]3O)CC[C@]3(C)C(=CC[C@@H]4[C@@]5(C)CC[C@H](O[C@@H]6O[C@H](CO)[C@@H](O[C@@H]7O[C@H](CO)[C@@H](O)[C@H](O)[C@H]7O)[C@H](O)[C@H]6O)C(C)(C)[C@@H]5CC[C@]43C)[C@@H]2C1	2.8	> 54.7%	6.11	5.67
CC1(C)CC[C@]2(C(=O)O[C@@H]3O[C@H](CNC(=O)c4ccccc4C(=O)O)[C@@H](O)[C@H](O)[C@H]3O)CC[C@]3(C)C(=CC[C@@H]4[C@@]5(C)CC[C@H](O[C@@H]6O[C@H](CO)[C@@H](O)[C@H](O)[C@H]6O)C(C)(C)[C@@H]5CC[C@]43C)[C@@H]2C1	1.8	> 54.7%	4.76	4.52
CC1(C)CC[C@]2(C(=O)O[C@@H]3O[C@H](CNC(=O)c4ccccc4C(=O)O)[C@@H](O)[C@H](O)[C@H]3O)CC[C@]3(C)C(=CC[C@@H]4[C@@]5(C)CC[C@H](O[C@@H]6OC[C@H](O)[C@H](O)[C@H]6O)C(C)(C)[C@@H]5CC[C@]43C)[C@@H]2C1	2.2	> 54.7%	5.25	4.91
C[C@@H]1O[C@@H](O[C@H]2CC[C@]3(C)[C@H]4CC=C5[C@@H]6CC(C)(C)CC[C@]6(C(=O)O[C@@H]6O[C@H](CNC(=O)c7ccccc7C(=O)O)[C@@H](O)[C@H](O)[C@H]6O)CC[C@@]5(C)[C@]4(C)CC[C@H]3C2(C)C)[C@@H](O)[C@H](O)[C@@H]1O	0.8	> 54.7%	4.98	5.06
CC1(C)CC[C@]2(C(=O)O[C@@H]3O[C@H](CNC(=O)c4ccccc4C(=O)O)[C@@H](O)[C@H](O)[C@H]3O)CC[C@]3(C)C(=CC[C@@H]4[C@@]5(C)CC[C@H](O[C@@H]6OC[C@@H](O)[C@H](O)[C@H]6O)C(C)(C)[C@@H]5CC[C@]43C)[C@@H]2C1	0.9	> 54.7%	4.78	4.81
CC1(C)CC[C@]2(C(=O)O[C@@H]3O[C@H](CNC(=O)c4ccccc4C(=O)O)[C@@H](O)[C@H](O)[C@H]3O)CC[C@]3(C)C(=CC[C@@H]4[C@@]5(C)CC[C@H](O)C(C)(C)[C@@H]5CC[C@]43C)[C@@H]2C1	1.2	54.7%	4.69	4.61
CC1(C)CC[C@]2(C(=O)O[C@@H]3O[C@H](CNC(=O)c4ccccc4C(=O)O)[C@@H](O)[C@H](O)[C@H]3O)CC[C@]3(C)C(=CC[C@@H]4[C@@]5(C)CC[C@H](O[C@H]6O[C@H](CO)[C@@H](O)[C@H](O)[C@@H]6O)C(C)(C)[C@@H]5CC[C@]43C)[C@@H]2C1		> 54.7%	4.80	
C[C@@H]1O[C@@H](O[C@H]2CC[C@]3(C)[C@H]4CC=C5[C@@H]6CC(C)(C)CC[C@]6(C(=O)O[C@@H]6O[C@H](CNC(=O)c7ccccc7C(=O)O)[C@@H](O)[C@H](O)[C@H]6O)CC[C@@]5(C)[C@]4(C)CC[C@H]3C2(C)C)[C@H](O)[C@H](O)[C@H]1O		> 54.7%	4.58	
CC1(C)CC[C@]2(C(=O)O[C@@H]3O[C@H](CNC(=O)c4ccccc4C(=O)O)[C@@H](O)[C@H](O)[C@H]3O)CC[C@]3(C)C(=CC[C@@H]4[C@@]5(C)CC[C@H](O[C@@H]6O[C@H](CO[C@@H]7O[C@H](CO)[C@@H](O)[C@H](O)[C@H]7O)[C@@H](O)[C@H](O)[C@H]6O)C(C)(C)[C@@H]5CC[C@]43C)[C@@H]2C1	1	> 54.7%	5.51	5.53
